Reference: ChEMBL document CHEMBL4842318, “A γ-lactam siderophore antibiotic effective against multidrug-resistant Pseudomonas aeruginosa, Klebsiella pneumoniae, and Acinetobacter spp” (Eur J Med Chem, 2021)
pIC50: −log10 of the molar value.

Experiments:
[1] = Substrate activity at VIM-2 (unknown origin) assessed as Kcat by measuring hydrolysis by spectrophotometry; type: ADME
Outline: (§1)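 Substrate hydrolysis (600 μM start) followed at 336 nm (Δε336 = −4362 M−1 cm−1, 0.2 cm cuvette) to completion; velocities over 10 s intervals along progress curve; Km, Vmax from double reciprocal plot, kcat = Vmax/[E].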

Acinetobacter baumannii [2] = assay: Antibacterial activity against carbapenem resistant Acinetobacter baumannii isolate PR-351 assessed as bacterial growth inhibition by microdilution method; type: functional
Outline: (§2)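 Broth microdilution in Chelex-treated, iron-depleted cation-adjusted Mueller-Hinton broth, following the protocol used for siderophore-containing antibiotics; inoculum lowered to 6 × 10^4 cfu/mL; MIC read as growth inhibition, in μg/mL.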

Acinetobacter baumannii [3] = assay: Antibacterial activity against carbapenem resistant Acinetobacter baumannii isolate PR-399 assessed as bacterial growth inhibition by microdilution method; type: functional; outline: as §2
[4] = target: Penicillin-binding protein 3 (Pseudomonas aeruginosa, UniProt Q51504); assay: Inhibition of Pseudomonas aeruginosa PBP3 assessed as reduction in fluorescence intensity using Bocillin-protein as fluorescent substrate preincubated for 20 mins measured after 20 mins by SDS PAGE analysis
Chain of Penicillin-binding protein 3 (Q51504 whole entry): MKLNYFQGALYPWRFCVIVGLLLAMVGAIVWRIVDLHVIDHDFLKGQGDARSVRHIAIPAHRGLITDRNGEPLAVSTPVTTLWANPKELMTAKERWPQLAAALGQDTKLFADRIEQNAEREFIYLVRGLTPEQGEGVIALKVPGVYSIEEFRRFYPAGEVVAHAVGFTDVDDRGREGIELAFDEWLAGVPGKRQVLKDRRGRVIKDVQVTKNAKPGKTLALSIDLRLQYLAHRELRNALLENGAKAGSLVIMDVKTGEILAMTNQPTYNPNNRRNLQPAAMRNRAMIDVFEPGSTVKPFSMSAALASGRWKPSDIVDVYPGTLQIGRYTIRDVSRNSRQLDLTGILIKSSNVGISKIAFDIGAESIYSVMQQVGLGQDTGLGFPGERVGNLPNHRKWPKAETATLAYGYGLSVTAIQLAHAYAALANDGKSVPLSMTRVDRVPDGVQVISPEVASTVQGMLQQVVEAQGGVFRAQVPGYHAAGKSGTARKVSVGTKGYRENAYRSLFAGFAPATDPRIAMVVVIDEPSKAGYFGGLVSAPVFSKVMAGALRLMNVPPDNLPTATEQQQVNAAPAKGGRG
Outline: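 Purified soluble P. aeruginosa PBP3 at 1.6 μM in 10 mM PBS, pH 7.4. Preincubated with increasing compound concentrations for 20 min at 37 °C, then 50 μM Bocillin added for a further 20 min. Stopped with SDS loading dye and 2 min boiling, then run on SDS-PAGE and imaged at 365 nm. IC50 taken as the concentration halving Bocillin-labelled band fluorescence.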

[5] = Substrate activity at IMP-1 (unknown origin) assessed as ratio of Kcat to Km by measuring hydrolysis by spectrophotometry; type: ADME; outline: as §1
COX-1 = COX-1 (Homo sapiens, UniProt P23219); assay: Inhibition of COX-1 (unknown origin) at 30 uM
Chain of COX-1 (P23219 whole entry): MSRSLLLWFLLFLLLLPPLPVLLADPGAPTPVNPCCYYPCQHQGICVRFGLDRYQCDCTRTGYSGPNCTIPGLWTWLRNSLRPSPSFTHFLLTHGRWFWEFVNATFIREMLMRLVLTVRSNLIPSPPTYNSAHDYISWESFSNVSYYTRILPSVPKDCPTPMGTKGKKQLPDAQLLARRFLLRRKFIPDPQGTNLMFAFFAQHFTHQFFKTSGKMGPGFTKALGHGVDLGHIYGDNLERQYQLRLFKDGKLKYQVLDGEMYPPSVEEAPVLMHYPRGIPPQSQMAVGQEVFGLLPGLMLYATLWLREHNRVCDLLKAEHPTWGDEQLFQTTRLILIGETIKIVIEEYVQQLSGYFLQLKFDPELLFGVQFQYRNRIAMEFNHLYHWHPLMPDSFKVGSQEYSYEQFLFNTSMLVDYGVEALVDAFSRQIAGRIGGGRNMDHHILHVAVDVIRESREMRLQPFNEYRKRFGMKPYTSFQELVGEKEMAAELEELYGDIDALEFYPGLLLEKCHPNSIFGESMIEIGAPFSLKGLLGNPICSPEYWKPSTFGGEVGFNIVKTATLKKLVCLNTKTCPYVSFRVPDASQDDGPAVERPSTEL

Pseudomonas aeruginosa [6] = assay: Antibacterial activity against wild type Pseudomonas aeruginosa isolate PR-567 assessed as inhibition of bacterial growth by microdilution method; type: functional
Outline: (§3)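 Broth microdilution MIC in iron-depleted (Chelex resin-treated) cation-adjusted Mueller-Hinton broth, following the protocol used for siderophore-containing antibiotics. Inoculum was lowered to 6 × 10^4 cfu/mL.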

Acinetobacter baumannii [7] = assay: Antibacterial activity against carbapenem resistant Acinetobacter baumannii isolate PR-380 assessed as inhibition of bacterial growth in presence of 20 ug/ml sulbactam by microdilution method; type: functional; conditions: dose 20 µg/ml
CYP2C8 = target: T1, CYP2C8 (Homo sapiens, UniProt P10632); assay: Inhibition of CYP2C8 (unknown origin) at 100 uM; type: ADME
T1 sequence (P10632 whole entry): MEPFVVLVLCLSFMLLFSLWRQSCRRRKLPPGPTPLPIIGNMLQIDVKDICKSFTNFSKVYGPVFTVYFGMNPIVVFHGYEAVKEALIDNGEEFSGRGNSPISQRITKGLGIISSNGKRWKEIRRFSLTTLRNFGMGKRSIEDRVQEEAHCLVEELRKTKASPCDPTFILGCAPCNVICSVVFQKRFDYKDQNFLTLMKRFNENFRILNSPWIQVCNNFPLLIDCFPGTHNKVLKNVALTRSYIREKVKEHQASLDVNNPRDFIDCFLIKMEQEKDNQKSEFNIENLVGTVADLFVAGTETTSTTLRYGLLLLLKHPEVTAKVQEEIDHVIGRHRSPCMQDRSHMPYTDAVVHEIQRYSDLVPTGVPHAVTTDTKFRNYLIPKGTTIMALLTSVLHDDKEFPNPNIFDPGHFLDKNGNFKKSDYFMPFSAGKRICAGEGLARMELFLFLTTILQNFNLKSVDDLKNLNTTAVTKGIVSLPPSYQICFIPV

Acinetobacter baumannii [8] = assay: Antibacterial activity against carbapenem resistant Acinetobacter baumannii isolate PR-326 assessed as bacterial growth inhibition by microdilution method; type: functional; outline: as §2
Acinetobacter baumannii [9] = assay: Antibacterial activity against carbapenem resistant Acinetobacter baumannii isolate PR-482 assessed as inhibition of bacterial growth at 1:1 compound to sulbactam concentration by microdilution method; type: functional
Outline: (§4)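 Iron-depleted (Chelex-treated) cation-adjusted Mueller-Hinton broth microdilution; inoculum 6 × 10^4 cfu/mL. Test agent and sulbactam mixed 1:1 by mass and serially 2-fold diluted together. MIC in μg/mL.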

Acinetobacter baumannii [10] = assay: Antibacterial activity against carbapenem resistant Acinetobacter baumannii isolate PR-387 assessed as inhibition of bacterial growth in presence of 20 ug/ml sulbactam by microdilution method; type: functional; conditions: dose 20 µg/ml
Acinetobacter baumannii [11] = assay: Antibacterial activity against carbapenem susceptible Acinetobacter baumannii isolate PR-464 assessed as bacterial growth inhibition by microdilution method; type: functional; outline: as §3
Acinetobacter baumannii [12] = assay: Antibacterial activity against carbapenem resistant Acinetobacter baumannii isolate PR-423 assessed as inhibition of bacterial growth at 1:1 compound to sulbactam concentration by microdilution method; type: functional; outline: as §4
[13] = Antibacterial activity against carbapenem susceptible Acinetobacter nosocomialis isolate PR-362 assessed as inhibition of bacterial growth at 1:1 compound to sulbactam concentration by microdilution method; type: functional
Outline: (§5)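 Broth microdilution MIC in Chelex-treated, iron-depleted cation-adjusted Mueller-Hinton broth, inoculum 6 × 10^4 cfu/mL. Compound and sulbactam combined 1:1 by mass in a 2-fold dilution series.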

Acinetobacter baumannii [14] = assay: Antibacterial activity against carbapenem susceptible Acinetobacter baumannii isolate PR-434 assessed as inhibition of bacterial growth in presence of 20 ug/ml sulbactam by microdilution method; type: functional; conditions: dose 20 µg/ml
Outline: (§6)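 MIC by broth microdilution using iron-depleted (Chelex-treated) cation-adjusted Mueller-Hinton broth and 6 × 10^4 cfu/mL inoculum. Compound serially diluted with sulbactam held constant at 20 μg/mL.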

Acinetobacter baumannii [15] = assay: Antibacterial activity against carbapenem resistant Acinetobacter baumannii isolate PR-384 assessed as bacterial growth inhibition by microdilution method; type: functional; outline: as §2
Acinetobacter baumannii [16] = assay: Antibacterial activity against carbapenem susceptible Acinetobacter baumannii isolate PR-464 assessed as inhibition of bacterial growth at 1:1 compound to sulbactam concentration by microdilution method; type: functional; outline: as §5
Acinetobacter baumannii [17] = assay: Antibacterial activity against 98 member subset of carbapenem resistant Acinetobacter baumannii assessed as assessed as inhibition of bacterial growth by microdilution method; type: functional; outline: as §2
Pseudomonas aeruginosa [18] = assay: Antibacterial activity against wild type Pseudomonas aeruginosa isolate PR-673 leucine at 533 residue assessed as inhibition of bacterial growth by microdilution method; type: functional; outline: as §3
Acinetobacter baumannii [19] = assay: Antibacterial activity against carbapenem resistant Acinetobacter baumannii isolate PR-319 assessed as inhibition of bacterial growth in presence of 20 ug/ml sulbactam by microdilution method; type: functional; conditions: dose 20 µg/ml
Acinetobacter baumannii [20] = assay: Antibacterial activity against carbapenem resistant Acinetobacter baumannii isolate PR-345 assessed as bacterial growth inhibition by microdilution method; type: functional; outline: as §2
[21] = Plasma concentration in SC dosed CD-1 mouse treated four times at 6 hrs interval measured after 24 hrs; type: ADME, organism-based
Outline: (§7)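 CD-1 mice dosed SC at 50 mg/kg. Plasma sampled at 0.167 to 24 h, three individual mice per time point, reported as mean and SD in ng/mL.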

Pseudomonas aeruginosa [22] = assay: Antibacterial activity against Pseudomonas aeruginosa isolate PR-564 leucine at 533 residue assessed as inhibition of bacterial growth by microdilution method; type: functional; outline: as §2
[23] = Antibacterial activity against carbapenem susceptible Acinetobacter nosocomialis isolate PR-491 assessed as inhibition of bacterial growth in presence of 20 ug/ml sulbactam by microdilution method; type: functional; conditions: dose 20 µg/ml; outline: as §6
[24] = Substrate activity at IMP-1 (unknown origin) assessed as Kcat by measuring hydrolysis by spectrophotometry; type: ADME; outline: as §1
[25] = Plasma concentration in SC dosed CD-1 mouse treated four times at 6 hrs interval measured after 0.5 hrs; type: ADME, organism-based; outline: as §7

Structure (SMILES): CC(C)(O/N=C(\C(=O)N[C@H]1CN2CC(C(=O)NCCN3C(=O)c4cc(O)c(O)cc4C3=O)=C(C(=O)O)N2C1=O)c1nc(N)sc1Cl)C(=O)O
- Kcat [1]: 54 s⁻¹
- MIC (Acinetobacter baumannii [2]): > 16 µg/mL
- MIC (Acinetobacter baumannii [3]): > 16 µg/mL
- pIC50 [4]: 5.30
- Kcat/Km [5]: 3000 M⁻¹ s⁻¹
- inhibition at 30 µM (COX-1): > 50%
- MIC (Pseudomonas aeruginosa [6]): ≤ 0.25 µg/mL
- MIC (Acinetobacter baumannii [7]): ≤ 0.25 µg/mL
- inhibition at 100 µM (CYP2C8): 50%
- MIC (Acinetobacter baumannii [8]): > 16 µg/mL
- MIC (Acinetobacter baumannii [9]): > 16 µg/mL
- MIC (Acinetobacter baumannii [10]): ≤ 0.25 µg/mL
- MIC (Acinetobacter baumannii [11]): > 16 µg/mL
- MIC (Acinetobacter baumannii [12]): 8 µg/mL
- MIC [13]: ≤ 0.25 µg/mL
- MIC (Acinetobacter baumannii [14]): ≤ 0.25 µg/mL
- MIC (Acinetobacter baumannii [15]): > 16 µg/mL
- MIC (Acinetobacter baumannii [16]): ≤ 0.25 µg/mL
- MIC90 (Acinetobacter baumannii [17]): > 16 µg/mL
- MIC (Pseudomonas aeruginosa [18]): > 16 µg/mL
- MIC (Acinetobacter baumannii [19]): 0.5 µg/mL
- MIC (Acinetobacter baumannii [20]): > 16 µg/mL
- concentration at 24 h [21]: 601 ng/mL
- MIC (Pseudomonas aeruginosa [22]): > 16 µg/mL
- MIC [23]: ≤ 0.25 µg/mL
- Kcat [24]: 5 s⁻¹
- concentration at 0.5 h [25]: 16200 ng/mL
